Sampled rows, rich in hits. Any-hit rate of the full collection: about 1.5%.
CCR6 antag: CCR6 receptor antagonists, primary screen, cell-based, CHO-K1, luminescence, beta-arrestin, uHTS. C-C chemokine receptor type 6 (Homo sapiens), P51684. CHO-K1 CCR6 PathHunter beta-arrestin, CCL20-stimulated. inhibition, % at 20 µM. actives 0.49% (n = 340,000). AID 493098, 2011;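 active = compounds whose inhibition of the agonist-driven luminescence signal at 20 µM reaches about 50%, limit read from the data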;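 note: cells stimulated with CCL20 at 14 nM final; plate controls were DMSO with CCL20 for no effect and DMSO without agonist for full effect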
CXCR6 inh: CXCR6 receptor inhibitors, primary screen, cell-based, beta-arrestin, luminescence, CHO-K1 PathHunter, 1536-well; inhibition, % at 20 µM; C-X-C chemokine receptor type 6 (Homo sapiens), O00574; actives 0.36% (n = 360,000); AID 602244, 2012; in the data active = inhibition above about 34%, passing the limit was not always enough;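 note: antagonist mode with CXCL16 agonist at 10 nM final; 0% = 10 nM CXCL16 with DMSO and 100% = unstimulated wells without agonist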
Target sequence (O00574 whole entry, looked up): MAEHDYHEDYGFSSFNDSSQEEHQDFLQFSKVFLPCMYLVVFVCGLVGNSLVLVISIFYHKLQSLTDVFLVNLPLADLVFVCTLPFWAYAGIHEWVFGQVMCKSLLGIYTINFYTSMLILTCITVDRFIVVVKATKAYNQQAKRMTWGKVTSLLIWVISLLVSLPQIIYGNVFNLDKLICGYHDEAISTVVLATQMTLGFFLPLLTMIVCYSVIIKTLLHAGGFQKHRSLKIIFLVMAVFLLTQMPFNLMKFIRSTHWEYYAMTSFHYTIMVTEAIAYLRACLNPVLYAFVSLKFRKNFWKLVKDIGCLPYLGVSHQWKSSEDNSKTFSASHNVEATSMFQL
APJ agonist: agonists of human apelin receptor APJ, primary screen, CHO-K1 cells, PathHunter beta-arrestin, luminescence. 0% DMSO wells, 100% apelin. activation, % at 20 µM. actives 0.11% (n = 330,000);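 active = activation more than six SD over the plate average, tested at 20 µM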;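 note: 0% = DMSO alone and 100% = apelin-13 at 10 nM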
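Material: CHO-K1 APJ beta-arrestin complementation cell line; Input: cell density 1000 per well; Incubation: compound stimulation 90 min at 25 °C, detection 60 min; Signal: luminescence from split beta-galactosidase complementation, Galacton Star/Emerald II substrate; Controls: DMSO-only wells as negative, 10 nM Apelin-13 as positive control.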
APJ antagonist: antagonists of human apelin receptor APJ, primary screen, CHO-K1 cells, beta-arrestin complementation, luminescence | P35414 | inhibition, % at 20 µM | actives 0.32% (n = 330,000);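 active = inhibition above about 40% at 20 µM, limit read from the data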;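 note: cells challenged with 10 nM apelin-13 agonist together with compound; plate controls were apelin-13 plus DMSO wells for no effect and DMSO wells lacking apelin-13 for full effect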
EBI2 block: EBI2 receptor antagonists, beta-arrestin recruitment, primary screen, cell-based, luminescence, 7a,25-OHC stimulation, uHTS; inhibition, % at 5 µM; 7a,25-OHC stimulated; G-protein coupled receptor 183 (Homo sapiens), P32249; actives 0.81% (n = 360,000); in the data active = inhibition above about 38%;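 note: enzyme fragment complementation signal reports receptor beta-arrestin coupling in cells; 0% = agonist plus DMSO wells and 100% = wells without agonist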
EBI2 conf: EBI2 antagonist hit retest, beta-arrestin, confirmation, cell-based, single concentration, luminescence, 7a,25-OHC stimulation; shares compounds with EBI2 block; 7a,25-OHC antagonism; inhibition, % at 5 µM; actives 29% (n = 2,400);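 active = inhibition of at least 50%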
EBI2 agonist: EBI2 agonist activity of antagonist hits, confirmation, counter-screen for EBI2 antagonist project, cell-based, single concentration, agonist mode, luminescence; shares compounds with EBI2 block; EBI2-expressing cells, 60 min; 0% vehicle, 100% 7α,25-dihydroxycholesterol control; activation, % at 5 µM; 2,400 tested, under 10 active; AID 652000, 2013;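 active = activation of at least 50%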
bGal cs: E. coli beta-galactosidase enzyme inhibition, confirmation, counter-screen for EBI2 antagonist project, biochemical, luminescence, single concentration; shares compounds with EBI2 block; purified beta-galactosidase, luminescent Galacton Star, 15 min; AID 652176, 2013; actives 1% (n = 2,400); inhibition, % at 5 µM;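 active = replicate-average signal at least 3 plate SD below neutral wells, shown as high inhibition, flagging enzyme-inhibiting false positives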;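 note: 0% = DMSO wells with enzyme and 100% = wells lacking enzyme; higher means stronger loss of beta-gal luminescence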
* marks the source's active call; other numbers are inactive results; · = no result shown.

SMILES	CCR6 antag	CXCR6 inh	APJ agonist	APJ antagonist	EBI2 block	EBI2 conf	EBI2 agonist	bGal cs
COc1cc(/C=C2\NC(=S)N(C)C2=O)ccc1O	-3	2	-4	-36	-7	·	·	·
COc1ccc(CNC(=O)c2cc(=O)c3cc(C)c(C)cc3o2)cc1	2	-5	-5	-5	56*	38	1	5
Cc1nc(CS(=O)(=O)c2ccc(Cl)cc2)cc(Sc2ccccc2Cl)n1	0	6	0	-18	71*	47	0	3
COCCNc1nc(NCCOc2ccccc2)c2sc(-c3ccccc3)cc2n1	·	9	·	·	47*	45	0	6
Cc1ccc(N2CC(C(=O)OCC(=O)Nc3c(C)cccc3C)CC2=O)cc1 (configuration not stated)	·	4	·	·	9	·	·	·
CN1CCN(C(=O)/C=C/c2ccc([N+](=O)[O-])cc2)CC1	10	-2	0	-5	22	·	·	·
COC(=O)c1ccc2nc(C3CCCCC3)c(Cc3ccccc3)n2c1	·	2	·	·	51*	65*	-1	-17
C[C@H](O)[C@@H]1CN2CCc3c([nH]c4ccccc34)[C@@H]2C[C@@H]1N(C)C(=O)OCc1ccccc1	·	-2	·	·	0	·	·	·
CC(=O)c1ccc(OCC(=O)N2CCN(S(=O)(=O)c3ccc(Br)s3)CC2)cc1	6	-2	-6	-10	69*	39	0	12
CN(C)c1ccc(C(=O)/C=C/c2ccc(Br)cc2)cc1	14	8	0	-10	86*	64*	-1	-21
O=C1CC(c2ccccc2)CC2=C1C=Nc1ccccc1N2 (configuration not stated)	-8	8	2	15	53*	21	1	1
COc1ccc(-n2c(Cc3cccn3C)nnc2SCC(=O)Nc2cccc(C)c2C)cc1	5	5	-3	7	49*	25	-2	-8
CCOc1ccc(NC(=S)Nc2ccccc2C2(C)CC2)cc1	22	1	-1	7	60*	20	2	4
CCCC(=O)n1nc(-c2ccc(Cl)cc2)nc1SC	-13	-13	-3	0	80*	40	1	9
O=C(NCc1ccc(F)cc1)c1cc(C2CCCCN2C(=O)CCCc2ccccc2)on1 (configuration not stated)	·	10	·	·	16	·	·	·
C[C@H](c1ccccc1)N1C[C@@H](COCc2ccccc2)Oc2cc(N3CC[C@@H](N(C)C)C3)ccc2S1(=O)=O	·	14	·	·	8	·	·	·
CCOC(=O)c1sc2nc(C)nc(N3CCCCC3C)c2c1C (configuration not stated)	2	2	-2	-17	19	·	·	·
CN1CCN(c2ccc(CNC(=O)C3(C)Cc4c(-c5ccc6c(c5)OCO6)ccnc4O3)cc2)CC1 (configuration not stated)	·	2	·	·	5	·	·	·
CC1(C)Cc2c(C#N)c(SCCC#N)nc(N3CCOCC3)c2CO1	6	0	-1	-1	10	·	·	·
C[C@@H]1CN([C@H](C)CO)C(=O)c2cccc(NC(=O)NC3CCCCC3)c2O[C@@H]1CN(C)C(=O)Nc1ccc(C(F)(F)F)cc1	-1	-6	-1	0	72*	46	-1	-11
CCOc1ccc(/C=C2\SC(N3CCCCC3)=NC2=O)cc1	2	2	0	-1	74*	50*	2	8
Cc1cccc(C(=O)NC(=S)Nc2ccc(S(=O)(=O)N3CCCCC3)cc2)c1	41	18	-3	9	62*	45	-1	-14
O=C(NCc1cccnc1)c1cc(C2CCCN(S(=O)(=O)c3cccc4cccnc34)C2)on1 (configuration not stated)	·	6	·	·	-6	·	·	·
COc1ccc(CN2C(=O)CSCC2(C)C(=O)Nc2ccc3c(c2)OCCO3)cc1 (configuration not stated)	·	·	·	·	-9	·	·	·
N#Cc1cccc(OC(=O)C2CCN(C(=O)c3ccc(F)cc3)CC2)c1	·	-2	·	·	-2	·	·	·
SMILES	CCR6 antag	CXCR6 inh	APJ agonist	APJ antagonist	EBI2 block	EBI2 conf	EBI2 agonist	bGal cs
Cc1cccc(C)c1NC(=O)C(=O)NCCOc1ccc(Cl)cc1	-10	-2	-3	8	51*	25	1	4
ON=C1CCN(c2ncc(C(F)(F)F)cc2Cl)CC1	-4	-1	-3	-12	-6	·	·	·
O=C(c1cc2cc(Cl)ccc2o1)N1CCCCCC1	9	0	1	9	47*	20	1	12
CNC(=S)N1N=C(c2ccc(Br)cc2)CC1c1ccc(Br)cc1 (configuration not stated)	2	1	0	7	80*	70*	2	8
CC(=O)NC(c1ccccc1)c1cc(Cl)c2cccnc2c1O (configuration not stated)	9	6	-6	-6	9	·	·	·
COc1cccc(N2CCN(C(=O)c3cc4cc(Cl)ccc4[nH]3)CC2)c1	5	-4	0	-4	51*	41	1	6
CC(=O)Nc1cccc(-c2ccnc3c2CC(C(=O)NCc2cccs2)O3)c1 (configuration not stated)	·	-3	·	·	-12	·	·	·
O=C(/C=C/c1ccc(OCc2ccccc2)c(OCc2ccccc2)c1)c1cccnc1	-11	-3	2	-14	46*	31	0	6
O=C(NCc1ccc(Cl)cc1)c1ccc(N2CCCC2=O)cc1	-4	5	-4	-11	55*	25	0	5
O=C(CSc1ccc(Br)cc1)N1CCN(C(=O)c2ccco2)CC1	4	-7	-2	-18	83*	69*	0	2
O=C(COc1ccc(Cl)cc1)NCCSCc1cccc(Cl)c1	21	3	-1	-1	66*	29	2	6
Cc1cc(C(=O)N2CCCC(C)(C(=O)NS(=O)(=O)C3CC3)C2)n(C(C)(C)C)n1 (configuration not stated)	·	-6	·	·	-12	·	·	·
CC(C)C[C@@H](CN1CCCC1CN1C(=S)NC[C@@H]1Cc1ccccc1)N1C[C@H](Cc2ccccc2)N(CCc2ccccc2)C1=S (some centres not stated)	·	-6	·	·	12	·	·	·

Bioassay records from PubChem BioAssay.
